Tests used:
[1] = Inhibitory concentration against hepatitis C virus NS5B-mediated RNA synthesis in HBI10A cells; assay type: functional, cell-based; conditions: Homo sapiens
[2] = Effective concentration against hepatitis C virus RNA replication in a subgenomic bicistronic replicon in HBI10A cells; assay type: functional, cell-based; conditions: Homo sapiens
How it was run: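 Stable Huh-7-derived HBI10A hepatoma line carrying a subgenomic bicistronic HCV replicon. Compound incubated with cells for 24 h. Relative replicon RNA then quantified by in situ ribonuclease protection assay.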

[3] = Cytotoxic concentration of compound in human HBI10A cells infected with hepatitis C virus in MTS assay; assay type: functional
How it was run: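 MTS cytotoxicity run on samples parallel to the replicon assay, at the same time (24 h compound exposure). Cells plated at 2.0 × 10⁴/well and compound added next day at 2× in medium. Incubation at 37 °C, 5% CO₂. MTS reagent added for 1 h, then absorbance read at 490 nm.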

[4] = Average intracellular Metabolism was measured in human HBI10A cells after 23 hr of incubation; assay type: functional
How it was run: (§1)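 Radiolabeled 5-[³H] compound at 2 µM incubated with Huh-7 (passage 27) or HBI10A (passage 15) cells for 3 or 23 h. Cells extracted and analysed by ion pair reverse-phase HPLC. Triphosphate reported as pmol/million cells, with major metabolic byproducts noted. Averages of at least three separate experiments.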

[5] = tested on: Huh-7; experiment: Average intracellular Metabolism was measured in human Huh-7 cells after 3 h of incubation; assay type: functional; how it was run: as §1
[6] = Average intracellular Metabolism was measured in human HBI10A cells after 3 h of incubation; assay type: functional; how it was run: as §1
[7] = tested on: Huh-7; experiment: Average intracellular Metabolism was measured in human Huh-7 cells after 23 hr of incubation; assay type: functional; how it was run: as §1

IC50 [1] | EC50 [2] | Structure (SMILES) | CC50 [3] | Activity [4] | Activity [5] | Activity [6] | Activity [7]
0.08 µM | > 50 µM | Nc1nc(O)c2ccn([C@@H]3O[C@H](CO)C[C@H]3O)c2n1 |  |  |  |  | 
1.2 µM | 25 µM | Nc1ccn([C@@H]2O[C@H](CO)C[C@H]2O)c(=O)n1 | > 50 µM |  |  |  | 
0.6 µM | > 50 µM | Nc1nc2c(ncn2[C@@H]2O[C@H](CO)C[C@H]2O)c(=O)[nH]1 |  |  |  |  | 

Further lines, the compound ahead of its results:

Structure (SMILES) | IC50 [1] | EC50 [2] | CC50 [3] | Activity [4] | Activity [5] | Activity [6] | Activity [7]
CC(C)(C)C(=O)SCCOP(=O)(OCCSC(=O)C(C)(C)C)OC[C@@H]1C[C@@H](O)[C@H](n2cnc3c(O)nc(N)nc32)O1 |  | 23 µM | > 50 µM |  |  |  | 
CO[C@@H]1[C@H](O)[C@@H](CO)O[C@H]1n1ccc2c(O)nc(N)nc21 | 0.35 µM | > 50 µM |  |  |  |  | 
CO[C@@H]1[C@H](O)[C@@H](COP(=O)(OCCSC(=O)C(C)(C)C)OCCSC(=O)C(C)(C)C)O[C@H]1n1ccc2c(O)nc(N)nc21 |  | > 50 µM | > 100 µM |  |  |  | 
CO[C@@H]1[C@H](O)[C@@H](CO)O[C@H]1n1ccc(N)nc1=O | 3.8 µM | 21 µM | > 100 µM | 0.18 pmol/million cells | 0.17 pmol/million cells | 0.05 pmol/million cells | 0.61 pmol/million cells

Reference: ChEMBL document CHEMBL1145189, “Synthesis and evaluation of S-acyl-2-thioethyl esters of modified nucleoside 5'-monophosphates as inhibitors of hepatitis C virus RNA replication” (J Med Chem, 2005)
